{"source": "ChEMBL document CHEMBL4024779", "about": "“Novel Terminal Bipheny-Based Diapophytoene Desaturases (CrtN) Inhibitors as Anti-MRSA/VISR/LRSA Agents with Reduced hERG Activity” (J Med Chem, 2018)", "key": {"Cytochrome P450 3A4": {"target": "Cytochrome P450 3A4 (Homo sapiens, UniProt P08684)", "sequence (P08684 whole entry)": "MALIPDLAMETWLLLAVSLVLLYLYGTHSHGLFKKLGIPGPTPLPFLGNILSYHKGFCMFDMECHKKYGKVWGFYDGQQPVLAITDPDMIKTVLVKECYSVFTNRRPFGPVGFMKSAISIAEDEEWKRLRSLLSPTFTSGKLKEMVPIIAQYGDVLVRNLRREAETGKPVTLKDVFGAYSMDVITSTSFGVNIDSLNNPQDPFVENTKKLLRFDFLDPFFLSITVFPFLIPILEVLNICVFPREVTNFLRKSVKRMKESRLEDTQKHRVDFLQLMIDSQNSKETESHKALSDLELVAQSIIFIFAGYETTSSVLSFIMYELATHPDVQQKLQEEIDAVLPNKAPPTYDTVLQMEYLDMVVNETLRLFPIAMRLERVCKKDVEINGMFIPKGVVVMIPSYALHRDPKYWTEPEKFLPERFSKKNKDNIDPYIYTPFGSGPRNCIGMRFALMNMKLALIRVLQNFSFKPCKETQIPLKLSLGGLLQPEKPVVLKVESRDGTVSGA", "experiment": "Inhibition of CYP3A4 in human liver microsomes using testosterone as substrate upto 10 uM after 5 mins in presence of NADPH by LC-MS/MS analysis", "type": "ADME"}, "[1]": {"experiment": "Cmax in Sprague-Dawley rat at 10 mg/kg, po administered as single dose by LC-MS/MS analysis", "type": "ADME, organism-based", "set-up": "dose 10 mg/kg, route oral", "details": "in vivo"}, "[2]": {"experiment": "Cmax in Sprague-Dawley rat at 10 mg/kg, ip administered as single dose by LC-MS/MS analysis", "type": "ADME, organism-based", "set-up": "dose 10 mg/kg, route intraperitoneal", "details": "in vivo"}, "[3]": {"experiment": "Oral bioavailability in Sprague-Dawley rat at 10 mg/kg administered as single dose by LC-MS/MS analysis", "type": "ADME, organism-based", "details": "in vivo"}, "[4]": {"experiment": "AUC (0 to 24 hrs) in mouse at 10 mg/kg, po administered as single dose by LC-MS/MS analysis", "type": "ADME, organism-based", "set-up": "time < 24 hr, dose 10 mg/kg, route oral", "details": "in vivo"}, "[5]": {"experiment": "AUC (0 to infinity) in mouse at 10 mg/kg, po administered as single dose by LC-MS/MS analysis", "type": "ADME, organism-based", "set-up": "dose 10 mg/kg, time infinity, route oral", "details": "in vivo"}, "[6]": {"experiment": "Cmax in mouse at 10 mg/kg, po administered as single dose by LC-MS/MS analysis", "type": "ADME, organism-based", "set-up": "dose 10 mg/kg, route oral", "details": "in vivo"}, "[7]": {"experiment": "Tmax in mouse at 2 mg/kg, iv administered as single dose by LC-MS/MS analysis", "type": "ADME, organism-based", "details": "in vivo"}, "Staphylococcus aureus [8]": {"system": "Staphylococcus aureus", "experiment": "In vivo anti-virulence activity against Staphylococcus aureus Newman in mouse lethal infection model assessed as host survival rate at 0.1 mg bid for 3.5 days administered intraperitoneally 6 hrs post infection and measured on day 8", "type": "functional", "how_it_was_run": "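In a lethal sepsis model, mice (n=15) were challenged with 2 × 10^8 CFU S. aureus Newman. Animal survival was recorded daily through day 8.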"}, "[9]": {"experiment": "Inhibition of CrtN in methicillin-resistant Staphylococcus aureus NRS108 assessed as reduction in staphyloxanthin levels after 48 hrs by spectrophotometric method-based pigment inhibition assay"}, "[10]": {"experiment": "Inhibition of CrtN in methicillin-resistant Staphylococcus aureus XN108 assessed as reduction in staphyloxanthin levels after 48 hrs by spectrophotometric method-based pigment inhibition assay"}, "Staphylococcus aureus [11]": {"system": "Staphylococcus aureus", "experiment": "In vivo anti-virulence activity against methicillin-resistant Staphylococcus aureus LRSA56 infected in BALB/c mouse model assessed as reduction in bacterial load in kidney at 0.1 mg bid for 3.5 days administered intraperitoneally 6 hrs post infection by serial dilution method relative to control", "type": "functional", "set-up": "scale not given: the % may be the effect or the level left", "how_it_was_run": "(§1)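 Mice were infected by retro-orbital injection with LRSA56 (5.0 × 10^7 CFU) or LRSA202 (7.0 × 10^7 CFU). Compound was given intraperitoneally 6 h after infection. […] Log10 CFU was counted in kidneys and hearts, with groups compared by two-tailed Mann-Whitney test.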"}, "Staphylococcus aureus [12]": {"system": "Staphylococcus aureus", "experiment": "In vivo anti-virulence activity against methicillin-resistant Staphylococcus aureus LRSA56 infected in BALB/c mouse model assessed as reduction in bacterial load in heart at 0.1 mg bid for 3.5 days administered intraperitoneally 6 hrs post infection by serial dilution method relative to linezolid", "type": "functional", "set-up": "scale not given: the % may be the effect or the level left", "how_it_was_run": "as §1"}, "Staphylococcus aureus [13]": {"system": "Staphylococcus aureus", "experiment": "In vivo anti-virulence activity against methicillin-resistant Staphylococcus aureus NF65Y infected in BALB/c mouse model assessed as reduction in bacterial load in kidney at 0.1 mg bid for 3.5 days administered intraperitoneally 6 hrs post infection by serial dilution method relative to linezolid", "type": "functional, organism-based", "how_it_was_run": "(§2)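 Mice infected retro-orbitally with S. aureus NF65Y (3.5 × 10^8 CFU) or XN108 (2.1 × 10^8 CFU). Test compound given i.p. b.i.d. starting 6 h post-infection. […] Log10 CFU per kidney and heart counted. Two-tailed Mann−Whitney test.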"}, "Staphylococcus aureus [14]": {"system": "Staphylococcus aureus", "experiment": "In vivo anti-virulence activity against methicillin-resistant Staphylococcus aureus NF65Y infected in BALB/c mouse model assessed as reduction in bacterial load in kidney at 0.1 mg bid for 3.5 days administered intraperitoneally 6 hrs post infection by serial dilution method relative to vancomycin", "type": "functional, organism-based", "how_it_was_run": "as §2"}, "Staphylococcus aureus [15]": {"system": "Staphylococcus aureus", "experiment": "In vivo anti-virulence activity against methicillin-resistant Staphylococcus aureus XN108 infected in BALB/c mouse model assessed as reduction in bacterial load in heart at 0.1 mg bid for 3.5 days administered intraperitoneally 6 hrs post infection by serial dilution method relative to linezolid", "type": "functional, organism-based", "how_it_was_run": "as §2"}, "Staphylococcus aureus [16]": {"system": "Staphylococcus aureus", "experiment": "In vivo anti-virulence activity against methicillin-resistant Staphylococcus aureus XN108 infected in BALB/c mouse model assessed as reduction in bacterial load in kidney at 0.1 mg bid for 3.5 days administered intraperitoneally 6 hrs post infection by serial dilution method relative to linezolid", "type": "functional, organism-based", "how_it_was_run": "as §2"}, "Staphylococcus aureus [17]": {"system": "Staphylococcus aureus", "experiment": "In vivo anti-virulence activity against methicillin-resistant Staphylococcus aureus XN108 infected in BALB/c mouse model assessed as reduction in bacterial load in kidney at 0.1 mg bid for 3.5 days administered intraperitoneally 6 hrs post infection by serial dilution method relative to vancomycin", "type": "functional, organism-based", "how_it_was_run": "as §2"}, "Rattus norvegicus [18]": {"system": "Rattus norvegicus", "experiment": "Toxicity in Sprague-Dawley rat at 60 to 1000 mg/kg, po administered as single dose assessed as changes in water consumption measured during 2 weeks post administration", "type": "organism-based", "details": "in vivo, 336 h", "how_it_was_run": "(§3)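 Rats, 30 in total, randomised into three groups. Each received a single oral dose of 60, 250 or 1000 mg/kg on day 1. Poisoning symptoms, mortality, behaviour, water and food consumption and body weight monitored immediately and over 2 weeks.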"}, "Rattus norvegicus [19]": {"system": "Rattus norvegicus", "experiment": "Toxicity in Sprague-Dawley rat at 60 to 1000 mg/kg, po administered as single dose assessed as changes in food consumption measured during 2 weeks post administration", "type": "organism-based", "details": "in vivo, 336 h", "how_it_was_run": "as §3"}, "Staphylococcus aureus [20]": {"system": "Staphylococcus aureus", "experiment": "Antibacterial activity against Staphylococcus aureus Newman after 24 hrs by broth dilution method", "type": "functional", "details": "Staphylococcus aureus, Newman, 24 h; read-out: MIC"}, "Staphylococcus aureus [21]": {"system": "Staphylococcus aureus", "experiment": "In vivo anti-virulence activity against Staphylococcus aureus NRS271 infected in BALB/c mouse model assessed as reduction in bacterial load in kidney at 0.2 mg bid for 3.5 days administered orally 6 hrs post infection by serial dilution method relative to control", "type": "functional, organism-based", "how_it_was_run": "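Mice were infected by retro-orbital injection with Mu50 (4.6 × 10^9 CFU) or NRS271 (3.5 × 10^8 CFU). Oral compound was given b.i.d. for 3.5 d, starting 6 h after infection. Log10 CFU was counted per kidney and per heart.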"}, "[22]": {"target": "T1, 4,4'-diapophytoene desaturase (4,4'-diaponeurosporene-forming) (Staphylococcus aureus (strain MW2)) (UniProt Q8NUQ6)", "T1 sequence (whole entry)": "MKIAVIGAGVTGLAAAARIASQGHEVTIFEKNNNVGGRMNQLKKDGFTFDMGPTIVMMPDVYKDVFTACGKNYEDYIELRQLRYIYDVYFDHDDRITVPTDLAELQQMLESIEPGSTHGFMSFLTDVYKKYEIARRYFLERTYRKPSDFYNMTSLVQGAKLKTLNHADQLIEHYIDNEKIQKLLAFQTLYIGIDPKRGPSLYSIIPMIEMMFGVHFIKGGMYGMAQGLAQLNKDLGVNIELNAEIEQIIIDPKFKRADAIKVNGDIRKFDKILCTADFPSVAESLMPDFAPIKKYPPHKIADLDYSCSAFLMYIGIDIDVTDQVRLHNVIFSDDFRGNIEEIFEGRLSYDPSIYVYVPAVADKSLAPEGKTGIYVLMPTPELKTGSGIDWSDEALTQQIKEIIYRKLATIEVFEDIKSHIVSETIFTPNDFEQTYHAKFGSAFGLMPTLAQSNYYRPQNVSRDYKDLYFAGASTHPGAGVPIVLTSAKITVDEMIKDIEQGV", "details": "Staphylococcus aureus subsp. aureus MW2; USA400; 1 uM"}}, "note": "Calls of active or inactive are those of the source. The calls are words filed in the database; no cut-off is given here."}
{"smiles": "CN(C/C=C/c1ccc(-c2ccccc2)cc1)Cc1coc2ccccc12.Cl", "values": [{"measurement": "IC50", "setting": "Cytochrome P450 3A4", "result": "> 10000", "unit": "nM"}, {"measurement": "Cmax", "setting": "[1]", "result": 213, "unit": "ng/mL"}, {"measurement": "Cmax", "setting": "[2]", "result": 130000, "unit": "ng/mL"}, {"measurement": "bioavailability", "setting": "[3]", "result": 16.3, "unit": "%"}, {"measurement": "AUC(0-t) at 24 h", "setting": "[4]", "result": 4530, "unit": "ng·h/mL"}, {"measurement": "AUC(0-inf)", "setting": "[5]", "result": 4560, "unit": "ng·h/mL"}, {"measurement": "Cmax", "setting": "[6]", "result": 801, "unit": "ng/mL"}, {"measurement": "Tmax", "setting": "[7]", "result": 4.8, "unit": "min"}, {"measurement": "Survival", "setting": "Staphylococcus aureus [8]", "result": ">70", "unit": "%"}, {"measurement": "IC50", "setting": "[9]", "result": 5.6, "unit": "nM"}, {"measurement": "IC50", "setting": "[10]", "result": 0.2, "unit": "nM"}, {"measurement": "Activity", "setting": "Staphylococcus aureus [11]", "result": ">83", "unit": "%"}, {"measurement": "Activity", "setting": "Staphylococcus aureus [12]", "result": ">71.8", "unit": "%"}, {"measurement": "Activity", "setting": "Staphylococcus aureus [13]", "result": "Active"}, {"measurement": "Activity", "setting": "Staphylococcus aureus [14]", "result": "Active"}, {"measurement": "Activity", "setting": "Staphylococcus aureus [15]", "result": "Active"}, {"measurement": "Activity", "setting": "Staphylococcus aureus [16]", "result": "Active"}, {"measurement": "Activity", "setting": "Staphylococcus aureus [17]", "result": "Active"}, {"measurement": "Activity", "setting": "Rattus norvegicus [18]", "result": "Non-Toxic"}, {"measurement": "Activity", "setting": "Rattus norvegicus [19]", "result": "Non-Toxic"}, {"measurement": "MIC", "setting": "Staphylococcus aureus [20]", "result": "> 500", "unit": "µg/mL"}, {"measurement": "Activity", "setting": "Staphylococcus aureus [21]", "result": "Active"}, {"measurement": "Survival", "setting": "[22]", "result": 1, "unit": "%"}]}
